Measured values reported in ChEMBL document CHEMBL1155387, “Substituted fused bicyclic pyrrolizinones as potent, orally bioavailable hNK1 antagonists” (Bioorg Med Chem Lett, 2010).
“And” between values parts separate entries of the source, which are not always exact repeats. Equal entries are not always repeated.

Assays:
[1] = Displacement of diltiazem […] from calcium channel
In short: (§1)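 Ion-channel binding assay; IC50 values calculated for sodium channel and for calcium channel (diltiazem site).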

Substance-P receptor [2] = target: T1, Substance-P receptor (Homo sapiens, UniProt P25103); assay: Antagonist activity at human NK1 receptor expressed in CHO cells assessed as inhibition of substance P-induced inositol phosphate generation at 100 nM; format: functional, cell-based
Gerbillinae [3] = assay: Inhibition of GR-73632-induced foot tapping in gerbils at 1 mg/kg, iv after 1 hr; format: functional
In short: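 Gerbils given 1 mg/kg iv; GR73632-induced foot tapping challenged 1 h after dosing; inhibition of tapping scored.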

[4] = Inhibition of sodium channel; in short: as §1
Substance-P receptor [5] = target: T1, Substance-P receptor; assay: Displacement of [125I]substance P from human NK1 receptor expressed in CHO cells in the presence of 50 percent human serum; format: cell-based
Substance-P receptor [6] = target: T1, Substance-P receptor; assay: Displacement of [125I]substance P from human NK1 receptor expressed in CHO cells; format: cell-based
In short: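 Competition binding: [125I]-labelled substance P displaced from cloned human NK1 receptor expressed in CHO cells; IC50 reported as mean of n = 3.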

Gerbillinae [7] = assay: Inhibition of GR-73632-induced foot tapping in gerbils at 3 mg/kg, iv after 24 hrs; format: functional; conditions: for inhibition in vivo at 3 mg/kg: Gerbillinae, iv, 24 h
In short: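 Gerbils dosed iv at 3 mg/kg; foot tapping induced by NK1 agonist GR73632 evaluated 24 h post-dose; percent inhibition of the tapping response.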

Gerbillinae [8] = assay: Inhibition of GR-73632-induced foot tapping in gerbils at 1 mg/kg, iv after 0.1 hrs; format: functional
[9] = Oral bioavailability in dog; format: ADME, organism-based, Canis lupus familiaris; conditions: in vivo
Cytochrome P450 2C9 = Cytochrome P450 2C9 (Homo sapiens, UniProt P11712); assay: Inhibition of CYP2C9; format: ADME
[10] = Potency (IC50) in iv dosed gerbil after 1 hr; conditions: gerbillinae, plasma
[11] = Volume of distribution in rhesus monkey; format: ADME, organism-based, Macaca mulatta; conditions: in vivo
Gerbillinae [12] = assay: Inhibition of GR-73632-induced foot taping in iv dosed gerbils after 1 hr; format: functional; conditions: read-out: ID50 (the source's name)
[13] = Stability in human microsomes assessed as compound remaining after 60 mins; format: ADME, Microsome; conditions: read-out: Stability
[14] = Stability in rhesus monkey microsomes assessed as compound remaining after 60 mins; format: ADME, Macaca mulatta, Microsome; conditions: read-out: Stability
[15] = Plasma clearance in dog; format: ADME, organism-based, Canis lupus familiaris
Gerbillinae [16] = assay: Inhibition of GR-73632-induced foot taping in iv dosed gerbils after 24 hrs; format: functional; conditions: read-out: ID50 (the source's name)
[17] = Stability in rat microsomes assessed as compound remaining after 60 mins; format: ADME, Microsome; conditions: read-out: Stability
[18] = Plasma clearance in rat; format: ADME, organism-based
[19] = Stability in dog microsomes assessed as compound remaining after 60 mins; format: ADME, Canis lupus familiaris, Microsome; conditions: read-out: Stability
[20] = Volume of distribution in rat; format: ADME, organism-based; conditions: in vivo
[21] = Ratio of drug level in brain to plasma in rat at 1 mg/kg, iv after 4 hrs; format: ADME, organism-based; parameters: dose 1 mg/kg, route intravenous; conditions: brain and plasma
[22] = Half life in dog; format: ADME, organism-based, Canis lupus familiaris; conditions: in vivo
[23] = Potency (IC50) in iv dosed gerbil brain after 1 hr; conditions: gerbillinae
[24] = Volume of distribution in dog; format: ADME, organism-based, Canis lupus familiaris; conditions: in vivo
[25] = Induction of CYP3A4 expression in human LS180 cells relative to rifampin; format: ADME, cell-based
In short: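 Human LS180 cells treated with test compound at 10 µM. CYP3A4 induction is expressed as fold induction.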

Cytochrome P450 2D6 = Cytochrome P450 2D6 (Homo sapiens, UniProt P10635); assay: Inhibition of CYP2D6; format: ADME
[26] = Oral bioavailability in rhesus monkey; format: ADME, organism-based, Macaca mulatta; conditions: in vivo
[27] = Oral bioavailability in rat; format: ADME, organism-based; conditions: in vivo
[28] = Half life in rhesus monkey; format: ADME, organism-based, Macaca mulatta; conditions: in vivo
[29] = Half life in rat; format: ADME, organism-based; conditions: in vivo
[30] = Plasma clearance in rhesus monkey; format: ADME, organism-based, Macaca mulatta
Cytochrome P450 3A4 = Cytochrome P450 3A4 (Homo sapiens, UniProt P08684); assay: Inhibition of CYP3A4; format: ADME
[31] = target: T2, PXR (nuclear receptor subfamily 1 group I member 2) (Homo sapiens, UniProt O75469); assay: inhibition of human PXR at 10 uM
T2 sequence (O75469 whole entry): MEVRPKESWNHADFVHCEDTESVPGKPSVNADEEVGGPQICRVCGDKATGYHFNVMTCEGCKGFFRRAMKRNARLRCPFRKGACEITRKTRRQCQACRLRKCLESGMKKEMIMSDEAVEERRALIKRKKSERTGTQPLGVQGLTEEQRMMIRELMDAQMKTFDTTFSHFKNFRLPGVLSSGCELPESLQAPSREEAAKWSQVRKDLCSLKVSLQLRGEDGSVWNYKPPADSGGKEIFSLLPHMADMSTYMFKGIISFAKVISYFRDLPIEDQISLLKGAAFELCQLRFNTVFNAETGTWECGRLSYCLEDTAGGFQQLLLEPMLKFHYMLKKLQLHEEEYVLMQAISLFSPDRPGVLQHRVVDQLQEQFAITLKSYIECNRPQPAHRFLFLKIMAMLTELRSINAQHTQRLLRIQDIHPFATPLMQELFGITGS

T1 sequence (P25103 whole entry): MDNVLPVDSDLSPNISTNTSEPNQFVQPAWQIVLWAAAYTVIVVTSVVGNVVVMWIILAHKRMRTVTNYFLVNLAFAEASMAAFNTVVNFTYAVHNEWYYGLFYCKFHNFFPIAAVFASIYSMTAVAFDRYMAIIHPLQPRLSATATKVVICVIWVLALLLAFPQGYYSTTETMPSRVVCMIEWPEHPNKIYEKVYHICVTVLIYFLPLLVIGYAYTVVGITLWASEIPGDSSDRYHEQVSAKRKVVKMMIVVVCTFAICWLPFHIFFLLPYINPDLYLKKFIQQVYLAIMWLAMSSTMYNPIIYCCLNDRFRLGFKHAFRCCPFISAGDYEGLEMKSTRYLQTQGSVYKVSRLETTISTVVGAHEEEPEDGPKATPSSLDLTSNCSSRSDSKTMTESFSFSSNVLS
Cytochrome P450 2D6, sequence (P10635 whole entry): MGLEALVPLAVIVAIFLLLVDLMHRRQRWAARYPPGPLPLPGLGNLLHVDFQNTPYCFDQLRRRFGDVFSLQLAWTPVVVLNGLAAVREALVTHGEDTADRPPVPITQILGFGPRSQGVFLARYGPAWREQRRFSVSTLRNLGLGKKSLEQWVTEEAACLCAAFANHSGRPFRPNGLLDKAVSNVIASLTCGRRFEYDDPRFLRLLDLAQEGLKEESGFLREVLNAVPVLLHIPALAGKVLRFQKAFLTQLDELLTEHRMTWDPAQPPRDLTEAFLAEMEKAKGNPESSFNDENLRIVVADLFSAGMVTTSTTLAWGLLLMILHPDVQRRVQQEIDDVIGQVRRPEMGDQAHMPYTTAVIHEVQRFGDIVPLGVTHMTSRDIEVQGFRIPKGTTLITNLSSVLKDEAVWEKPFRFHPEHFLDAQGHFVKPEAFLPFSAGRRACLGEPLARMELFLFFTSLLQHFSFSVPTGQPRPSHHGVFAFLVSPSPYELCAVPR
Cytochrome P450 3A4, sequence (P08684 whole entry): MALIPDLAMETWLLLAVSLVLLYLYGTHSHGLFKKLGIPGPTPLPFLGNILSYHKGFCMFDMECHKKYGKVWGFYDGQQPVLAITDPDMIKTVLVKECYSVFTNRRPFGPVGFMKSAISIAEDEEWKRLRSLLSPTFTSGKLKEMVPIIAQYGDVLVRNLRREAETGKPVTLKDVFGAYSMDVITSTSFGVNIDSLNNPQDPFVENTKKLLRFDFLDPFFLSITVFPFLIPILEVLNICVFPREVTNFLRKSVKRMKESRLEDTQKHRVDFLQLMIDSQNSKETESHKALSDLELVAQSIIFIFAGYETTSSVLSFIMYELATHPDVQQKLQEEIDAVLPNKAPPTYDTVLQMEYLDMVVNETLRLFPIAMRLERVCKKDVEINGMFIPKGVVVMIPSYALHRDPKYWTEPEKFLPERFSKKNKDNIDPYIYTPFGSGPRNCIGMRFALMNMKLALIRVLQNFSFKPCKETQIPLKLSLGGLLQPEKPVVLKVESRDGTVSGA
Cytochrome P450 2C9, sequence (P11712 whole entry): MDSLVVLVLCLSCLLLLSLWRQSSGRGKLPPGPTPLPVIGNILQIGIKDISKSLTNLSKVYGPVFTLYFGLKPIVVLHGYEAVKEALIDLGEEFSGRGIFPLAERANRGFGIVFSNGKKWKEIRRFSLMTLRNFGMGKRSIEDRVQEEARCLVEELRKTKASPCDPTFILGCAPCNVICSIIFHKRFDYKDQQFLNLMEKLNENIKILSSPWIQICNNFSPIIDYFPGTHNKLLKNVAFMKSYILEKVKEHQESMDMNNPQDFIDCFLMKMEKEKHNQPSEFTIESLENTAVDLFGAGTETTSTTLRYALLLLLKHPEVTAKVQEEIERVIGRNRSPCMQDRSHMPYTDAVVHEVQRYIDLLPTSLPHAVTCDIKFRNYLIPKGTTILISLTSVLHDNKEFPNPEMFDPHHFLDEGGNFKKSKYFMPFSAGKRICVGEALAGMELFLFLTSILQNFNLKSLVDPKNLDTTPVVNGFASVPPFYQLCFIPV

## C[C@@H](O[C@H]1CN2C(=O)C(NCc3nn[nH]c3CN(C)C)C[C@H]2[C@@H]1c1ccc(F)cc1)c1cc(C(F)(F)F)cc(C(F)(F)F)c1 (some centres not stated)
[1]
  IC50: 301 nM
Substance-P receptor [2]
  inhibition of substance P-induced inositol phosphate generation: 40%
Gerbillinae [3]
  inhibition in vivo at 1 mg/kg: 88%
[4]
  IC50: 2410 nM
Substance-P receptor [5]
  IC50: 1.4 nM
Substance-P receptor [6]
  IC50: 0.13 nM

## CC(=O)N1C[C@H](O[C@H](C)c2cc(C(F)(F)F)cc(C(F)(F)F)c2)[C@@H](c2ccc(F)cc2)[C@@H]1CO
Substance-P receptor [2]
  inhibition of substance P-induced inositol phosphate generation: 91%
Gerbillinae [7]
  inhibition in vivo at 3 mg/kg: 0%
Substance-P receptor [5]
  IC50: 43.1 nM
Gerbillinae [8]
  inhibition in vivo at 1 mg/kg: 49%
Substance-P receptor [6]
  IC50: 0.3 nM

## C[C@@H](O[C@H]1CN2C(=O)CC(n3cnnc3)[C@H]2[C@@H]1c1ccc(F)cc1)c1cc(C(F)(F)F)cc(C(F)(F)F)c1 (some centres not stated)
[1]
  IC50: > 10000 nM
Substance-P receptor [2]
  inhibition of substance P-induced inositol phosphate generation: 52%
Gerbillinae [3]
  inhibition in vivo at 1 mg/kg: 0%
[4]
  IC50: 7820 nM
Substance-P receptor [5]
  IC50: 0.83 nM
Substance-P receptor [6]
  IC50: 0.07 nM

## C[C@@H](O[C@H]1CN2C(=O)CC[C@H]2[C@@H]1c1ccc(F)cc1)c1cc(C(F)(F)F)cc(C(F)(F)F)c1
Substance-P receptor [2]
  inhibition of substance P-induced inositol phosphate generation: 67%
Gerbillinae [7]
  inhibition in vivo at 3 mg/kg: 100%
Gerbillinae [3]
  inhibition in vivo at 1 mg/kg: 100%
Substance-P receptor [5]
  IC50: 2.2 nM
Gerbillinae [8]
  inhibition in vivo at 1 mg/kg: 100%

## C[C@@H](O[C@H]1CN2C(=O)C(O)C[C@H]2[C@@H]1c1ccc(F)cc1)c1cc(C(F)(F)F)cc(C(F)(F)F)c1 (stereo in doubt; 2b)
[9]
  bioavailability: 98%
[1]
  IC50: 9400 nM and 2600 nM
Cytochrome P450 2C9
  INH: > 100 µM
[10]
  IC50 at 1 h: 8.4 nM
[11]
  Vd: 2.6 L/kg
Gerbillinae [12]
  ED50: 0.02 mg/kg
[13]
  remaining at 1 h: 54%
[14]
  remaining at 1 h: 23%
[15]
  clearance: 0.8 mL/min/kg
Gerbillinae [16]
  ED50: 0.016 mg/kg
[17]
  remaining at 1 h: 60%
[18]
  clearance: 5.1 mL/min/kg
Gerbillinae [7]; 3 mg/kg
  inhibition (INH): 100%
[19]
  remaining at 1 h: 73%
[20]
  Vd: 4.2 L/kg
[21]
  Kp at 4 h: 1
[22]
  half-life: 128 h
[23]
  IC50 at 1 h: 3.8 nM
[24]
  Vd: 2.8 L/kg
[25]
  Ratio: 13
Cytochrome P450 2D6
  INH: 62.2 µM
[26]
  bioavailability: 68%
[27]
  bioavailability: 93%
[4]
  IC50: 4360 nM and 2600 nM
[28]
  half-life: 80.4 h
[29]
  half-life: 13 h
[30]
  clearance: 1 mL/min/kg
Substance-P receptor [5]
  IC50: 0.91 nM
Cytochrome P450 3A4
  INH: > 100 µM
[31]
  inhibition at 10 µM: 31%
Substance-P receptor [6]
  IC50: 0.08 nM

## C[C@@H](O[C@H]1CN2C(=O)CC(N)[C@H]2[C@@H]1c1ccc(F)cc1)c1cc(C(F)(F)F)cc(C(F)(F)F)c1 (stereo in doubt; 15a)
[1]
  IC50: 1880 nM
Cytochrome P450 2C9
  Activity: 45 µM
Gerbillinae [12]
  ED50: 0.88 mg/kg
[13]
  remaining at 1 h: 66%
[14]
  remaining at 1 h: 91%
Gerbillinae [16]
  ED50: 0.92 mg/kg
[17]
  remaining at 1 h: 85%
[18]
  clearance: 8.9 mL/min/kg
Gerbillinae [7]
  inhibition in vivo at 3 mg/kg: 100%
[19]
  remaining at 1 h: 89%
[20]
  Vd: 5.9 L/kg
[21]
  Kp at 4 h: 1.4
Cytochrome P450 2D6
  Activity: 66 µM
[27]
  bioavailability: 78%
[4]
  IC50: 7720 nM
[29]
  half-life: 7.7 h
Substance-P receptor [5]
  IC50: 0.6 nM
Cytochrome P450 3A4
  Activity: > 100 µM
Substance-P receptor [6]
  IC50: 0.09 nM
